Source: ChEMBL document CHEMBL3526115, “Differences in the pharmacokinetics of 4-amino-3-chlorophenyl hydrogen sulfate, a metabolite of resatorvid, in rats and dogs” (Drug Metab Dispos, 2012)

Experiments:
[1] = Elimination rate constant in Crj:CD(SD)IGS rat at 0.5 mg/kg, iv administered as bolus dose by HPLC-based liquid scintillation counting analysis; assay type: ADME, organism-based; design: dose 0.5 mg/kg, route intravenous; conditions: in vivo
Procedure, shortened: (§1)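 [14C]M-III in saline given as a single iv bolus at 0.5 mg/kg to male rats (tail-vein blood, 5 min–24 h) or male beagle dogs (cephalic-vein blood, 5 min–168 h). Heparinized plasma counted for radioactivity; M-III quantified by HPLC with fraction collection and liquid scintillation counting. C5 min read directly; terminal t1/2 by linear regression, kel = ln2/t1/2, Vd = dose/back-extrapolated C0, CLtot = dose/AUCinf. Mean ± S.D., n = 3.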

[2] = Terminal half life in Beagle dog at 0.5 mg/kg, iv administered as bolus dose by HPLC-based liquid scintillation counting analysis; assay type: ADME, organism-based, Canis lupus familiaris; design: dose 0.5 mg/kg, route intravenous; conditions: in vivo, read-out: beta t1/2 (converted); procedure, shortened: as §1
[3] = AUC infinity in Beagle dog at 0.5 mg/kg, iv administered as bolus dose by HPLC-based liquid scintillation counting analysis; assay type: ADME, organism-based, Canis lupus familiaris; design: time infinity, dose 0.5 mg/kg, route intravenous; conditions: plasma
Procedure, shortened: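 Male beagles (7.4–10.0 kg) got a single IV injection of [14C]M-III in saline (2.5 mg/ml), 0.5 mg–1.0 MBq/kg. Cephalic-vein blood was taken from 5 min to 168 h and spun for heparinized plasma. Plasma was deproteinized with acetonitrile, run on reverse-phase HPLC and collected as 1-min fractions counted by LSC. AUCinf = AUClast + Clast/kel; n = 3.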

Plasma = assay: Plasma concentration in Crj:CD(SD)IGS rat at 0.125 mg/hr, iv administered as continuous infusion by HPLC based liquid scintillation counting analysis; assay type: ADME, organism-based; conditions: in vivo
Procedure, shortened: (§2)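 Rats were continuously infused iv with [14C]M-III at 0.125 mg/rat/h, plus probenecid (4.7, 9.4, 18.6 mg/rat/h) or vehicle. Femoral-artery blood was taken at 0.5, 1, 2, 3 and 4 h, with terminal aortic blood at 5 h. Plasma radioactivity was measured, with probenecid quantified by HPLC-UV at 240 nm against spiked-plasma calibration from 0.1 to 100 µg/ml.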

Rattus norvegicus [4] = assay: Intrinsic total body clearance in Crj:CD(SD)IGS rat at 0.125 mg/hr, iv administered as continuous infusion by HPLC based liquid scintillation counting analysis in presence of 31 mg/hr/kg probenecid; assay type: ADME, organism-based; conditions: in vivo
Procedure, shortened: (§3)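 Rats received a continuous iv infusion of [14C]M-III at 0.125 mg/rat/h, with probenecid co-infused at 16, 31 or 62 mg/h/kg or vehicle alone, for 5 h. Arterial plasma was sampled during infusion. CLtot = infusion rate / steady-state plasma M-III (120–180 min). Unbound fraction was measured by ultrafiltration of 5-h plasma (10,000 MWCO, 1500g, 37°C, 10 min). CLint = CLtot / unbound ratio.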

[5] = Renal clearance in Crj:CD(SD)IGS rat at 0.5 mg/kg, iv administered as bolus dose measured from 0 to 24 hrs by HPLC-based liquid scintillation counting analysis; assay type: ADME, organism-based, Kidney; design: dose 0.5 mg/kg, route intravenous; conditions: in vivo
Procedure, shortened: (§4)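 After a 0.5 mg/kg iv bolus of [14C]M-III, urine was collected 0–24 h (rat) or 0–168 h (dog) and injected directly onto HPLC with fraction collection and scintillation counting. M-III in urine was derived from the urinary 14C excretion ratio and the [14C]M-III composition. CLrenal = urinary M-III amount / AUC0–24 h (rat) or AUC0–168 h (dog). Unbound CLrenal = CLrenal / free fraction.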

[6] = Plasma concentration in Crj:CD(SD)IGS rat at 0.125 mg/hr, iv administered as continuous infusion measured after 3 hrs by HPLC based liquid scintillation counting analysis in presence of probenecid; assay type: ADME, organism-based; conditions: with probenecid (dose not stated); procedure, shortened: as §2
Rattus norvegicus [7] = assay: Unbound renal clearance in Crj:CD(SD)IGS rat at 0.5 mg/kg, iv administered as bolus dose measured from 0 to 24 hrs by HPLC-based liquid scintillation counting analysis; assay type: ADME, organism-based, Kidney; design: dose 0.5 mg/kg, route intravenous; conditions: in vivo
Procedure, shortened: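 Male Crj:CD(SD)IGS rats received [14C]M-III in saline as an IV bolus at 0.5 mg–2.6 MBq/kg. Urine was collected in metabolic cages over 0–24 h. M-III in urine was taken as total urinary 14C times the M-III fraction, measured by direct HPLC, 1-min fraction collection and scintillation counting. CLrenal = urinary M-III / AUC. Unbound CLrenal = CLrenal / free fraction, from in vivo ultrafiltration binding. n = 3.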

[8] = In vitro plasma protein binding in rat at 5 ug/ml by ultrafiltration method; assay type: ADME, cell-free; conditions: read-out: PPB (converted)
Procedure, shortened: (§5)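 [14C]M-III in saline was added to rat or dog plasma at final 0.5, 5 and 50 µg/ml. Plasma was ultrafiltered by centrifugation at 1500g and 37°C for 10 min, and 14C was measured in plasma and filtrate. Mean ± S.D., n = 3.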

[9] = Drug recovery in Beagle dog urine at 0.5 mg/kg, iv administered as bolus dose measured from 0 to 168 hrs by HPLC-based liquid scintillation counting analysis; assay type: ADME, organism-based, Canis lupus familiaris; design: dose 0.5 mg/kg, route intravenous; conditions: read-out: Drug recovery; procedure, shortened: as §4
[10] = Unbound fraction in Crj:CD(SD)IGS rat plasma at 0.125 mg/hr, iv administered as continuous infusion by ultrafiltration method in presence of 16 mg/hr/kg probenecid; assay type: ADME, organism-based; conditions: with probenecid 16 mg/hr/kg; procedure, shortened: as §3
[11] = In vivo plasma protein binding in Beagle dog at 0.5 mg/kg, iv administered as bolus dose by ultrafiltration method; assay type: ADME, organism-based, Canis lupus familiaris; design: dose 0.5 mg/kg, route intravenous; conditions: read-out: PPB (converted)
Procedure, shortened: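 Plasma was taken from beagle dogs 24 h after a 0.5 mg/kg iv bolus of [14C]M-III (cephalic vein). Binding was determined by ultrafiltration (1500g, 37°C, 10 min), with 14C measured in plasma and filtrate.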

[12] = Terminal half life in Crj:CD(SD)IGS rat at 0.5 mg/kg, iv administered as bolus dose by HPLC-based liquid scintillation counting analysis; assay type: ADME, organism-based; design: dose 0.5 mg/kg, route intravenous; conditions: in vivo, read-out: beta t1/2 (converted); procedure, shortened: as §1
[13] = Renal clearance in Beagle dog at 0.5 mg/kg, iv administered as bolus dose measured from 0 to 168 hrs by HPLC-based liquid scintillation counting analysis; assay type: ADME, organism-based, Canis lupus familiaris, Kidney; design: dose 0.5 mg/kg, route intravenous; conditions: in vivo; procedure, shortened: as §4
Rattus norvegicus [14] = assay: Intrinsic total body clearance in Crj:CD(SD)IGS rat at 0.125 mg/hr, iv administered as continuous infusion by HPLC based liquid scintillation counting analysis in presence of 62 mg/hr/kg probenecid; assay type: ADME, organism-based; conditions: in vivo; procedure, shortened: as §3
Rattus norvegicus [15] = assay: Intrinsic total body clearance in Crj:CD(SD)IGS rat at 0.125 mg/hr, iv administered as continuous infusion by HPLC based liquid scintillation counting analysis; assay type: ADME, organism-based; conditions: in vivo; procedure, shortened: as §3
[16] = In vitro plasma protein binding in dog at 50 ug/ml by ultrafiltration method; assay type: ADME, cell-free, Canis lupus familiaris; conditions: read-out: PPB (converted); procedure, shortened: as §5
[17] = Apparent volume of distribution in Crj:CD(SD)IGS rat at 0.5 mg/kg, iv administered as bolus dose by HPLC-based liquid scintillation counting analysis; assay type: ADME, organism-based; design: dose 0.5 mg/kg, route intravenous; conditions: in vivo, read-out: Vd(app); procedure, shortened: as §1
[18] = Drug excretion in Beagle dog urine assessed as excretion ratio of [14C] at 0.5 mg/kg, iv administered as bolus dose measured from 0 to 168 hrs by HPLC-based liquid scintillation counting analysis; assay type: ADME, organism-based, Canis lupus familiaris; design: dose 0.5 mg/kg, route intravenous; conditions: in vivo
Procedure, shortened: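 Male rats in metabolic cages with urine/feces separator, or beagle dogs, after a 0.5 mg/kg iv bolus of [14C]M-III in saline. Radioactivity in urine and feces collected 0–24 h (rats) or 0–168 h (dogs) was counted and expressed as percent of dose. Mean ± S.D., n = 3.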

N[14c]1[14cH][14cH][14c](OS(=O)(=O)O)[14cH][14c]1Cl
k el [1]: 5.11e-05 s⁻¹ | half-life [2]: 120 h | AUC(0-inf) [3]: 596 µg·h/mL | Cp (Plasma): 600 ng/mL | CL (Rattus norvegicus [4]): 11.9 mL/min/kg | CL renal [5]: 9.47 mL/min/kg | concentration at 3 h [6]: 3600 ng/mL | CL free (Rattus norvegicus [7]): 96.3 mL/min/kg | fraction unbound at 5 ug/ml [8]: 0.078 | dose excreted [9]: 19.5% | fraction unbound [10]: 0.078 | fraction unbound [11]: 0.08 | half-life [12]: 4.1 h | CL renal [13]: 0.00468 mL/min/kg | CL (Rattus norvegicus [14]): 9.38 mL/min/kg | clearance (Rattus norvegicus [15]): 130 mL/min/kg | fraction unbound at 50 ug/ml [16]: 0.154 | Vd [17]: 0.14 L/kg | Drug excretion [18]: 44.6%
